According to ChEMBL document CHEMBL4837214, “Design, synthesis, and biological evaluation of novel tetrahydroprotoberberine derivatives to reduce SREBPs expression for the treatment of hyperlipidemia” (Eur J Med Chem, 2021):
The source made the active and inactive calls. The calls are words filed in the database; no cut-off is given here.

What was measured:
HepG2 [1] = experiment: Down regulation of precursor and mature forms of SREBP-2 protein expression in human HepG2 cells after 24 hrs by Western blotting analysis; type: functional, cell-based; settings: dose 5-80 µM
Procedure, shortened: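 HepG2 cells treated 24 h at the indicated doses and lysed in RIPA buffer with protease inhibitors; protein quantified by BCA. Lysates run on 10% SDS-PAGE and blotted to nitrocellulose. After 5% milk block, primary antibody applied overnight at 4 °C and secondary 1 h at room temperature. β-actin served as loading reference.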

HepG2 [2] = experiment: Down regulation of FASN gene expression in human HepG2 cells by qRT-PCR analysis; type: functional, cell-based
[3] = biological target: T1, Sterol regulatory element-binding protein 1 (Homo sapiens) (UniProt P36956); experiment: Induction of SREBP degradation in human HepG2 cells at 10 uM preincubated with MG-132 for 1 hr followed by compound additon and measured after 4 hrs by Western blot analysis; type: cell-based
T1 sequence (whole entry): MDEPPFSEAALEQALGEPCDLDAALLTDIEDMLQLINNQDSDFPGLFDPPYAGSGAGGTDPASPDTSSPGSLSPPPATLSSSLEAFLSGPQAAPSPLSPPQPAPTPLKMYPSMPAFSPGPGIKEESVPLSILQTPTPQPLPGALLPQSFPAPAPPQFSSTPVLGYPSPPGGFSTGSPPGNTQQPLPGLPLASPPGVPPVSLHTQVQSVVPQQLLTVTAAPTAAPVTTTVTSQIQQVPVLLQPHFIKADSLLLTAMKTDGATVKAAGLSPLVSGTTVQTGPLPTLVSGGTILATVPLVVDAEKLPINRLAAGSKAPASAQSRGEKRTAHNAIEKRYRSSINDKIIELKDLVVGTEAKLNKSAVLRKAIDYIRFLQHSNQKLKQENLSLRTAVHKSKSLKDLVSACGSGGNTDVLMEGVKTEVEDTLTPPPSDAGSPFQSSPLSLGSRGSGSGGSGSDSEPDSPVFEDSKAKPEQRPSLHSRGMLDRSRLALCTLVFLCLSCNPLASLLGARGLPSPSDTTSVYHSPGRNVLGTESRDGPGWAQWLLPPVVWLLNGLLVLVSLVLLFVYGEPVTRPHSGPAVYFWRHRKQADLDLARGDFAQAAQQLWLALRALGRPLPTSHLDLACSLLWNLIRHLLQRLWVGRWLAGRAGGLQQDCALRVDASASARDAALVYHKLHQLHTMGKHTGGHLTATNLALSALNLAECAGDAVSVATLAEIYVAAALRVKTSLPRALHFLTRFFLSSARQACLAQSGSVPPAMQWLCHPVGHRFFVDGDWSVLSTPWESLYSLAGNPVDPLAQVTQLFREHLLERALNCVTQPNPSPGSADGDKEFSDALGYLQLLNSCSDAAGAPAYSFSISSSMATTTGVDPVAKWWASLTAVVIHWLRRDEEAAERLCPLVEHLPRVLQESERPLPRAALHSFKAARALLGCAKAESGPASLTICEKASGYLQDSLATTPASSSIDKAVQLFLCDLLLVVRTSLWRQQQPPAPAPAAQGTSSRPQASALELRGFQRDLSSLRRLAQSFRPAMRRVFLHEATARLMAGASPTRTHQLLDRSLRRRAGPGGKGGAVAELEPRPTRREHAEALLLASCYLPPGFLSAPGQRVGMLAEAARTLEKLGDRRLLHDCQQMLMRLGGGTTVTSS
Procedure, shortened: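 HepG2 cells pretreated 1 h with MG-132 at […]. Medium then switched to MG-132 plus vehicle or compound at […] for 4 h. SREBPs detected in lysates by Western blot.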

[4] = Cmax in Sprague-Dawley rat at 1 mg/kg, iv measured upto 12 hrs by LC-MS/MS analysis; type: ADME, organism-based; set-up: route intravenous, dose 1 mg/kg, time <=12; settings: in vivo
Procedure, shortened: (§1)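 Six SD rats split into two groups of three, dosed 1 mg/kg IV or 10 mg/kg orally. IV blood drawn at 2, 5, 15, 30 min and 1, 2, 4, 6, 8, 12 h. Oral blood drawn at 5, 15, 30 min and 1, 2, 4, 6, 8, 12, 24 h. Serum drug measured by LC/MS/MS. Parameters are the average of three runs.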

[5] = AUC (0 to infinity) in Sprague-Dawley rat at 10 mg/kg, po measured upto 24 hrs by LC-MS/MS analysis; type: ADME, organism-based; set-up: route oral, dose 10 mg/kg, time <=24; settings: in vivo
Procedure, shortened: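 Six SD rats split into two groups (n=3 each), dosed once either intravenously at 1 mg/kg or orally at 10 mg/kg. Blood sampled at 2 min–12 h after IV dosing and at 5 min–24 h after oral dosing. Serum drug level measured by LC/MS/MS. AUC0-∞ is the mean of three runs.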

[6] = Half life in Sprague-Dawley rat at 1 mg/kg, iv measured upto 12 hrs by LC-MS/MS analysis; type: ADME, organism-based; settings: in vivo; procedure, shortened: as §1
[7] = Toxicity in high fat diet-induced C57BL/6J mouse assessed as change in heart morphology at 170 to 340 mg/kg, po administered for 6 weeks by H and E staining-based assay; type: organism-based; settings: in vivo, 1008 h, dose 170-340 mg/kg
Procedure, shortened: (§2)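 Male C57BL/6J mice, six weeks old, fed a 45%-fat diet (HFD) for 15 weeks; chow-fed mice served as controls. Obese mice were randomized to vehicle (0.1% w/v CMC-Na) or 170 or 340 mg/kg, gavaged daily for 6 weeks while diet continued. Body weight, food intake, organ weights, serum lipids, tissue histology (H&E, Oil red O), liver SREBP blots and liver qPCR followed.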

[8] = Toxicity in high fat diet-induced C57BL/6J mouse assessed as change in spleen morphology at 170 to 340 mg/kg, po administered for 6 weeks by H and E staining-based assay; type: organism-based; settings: in vivo, 1008 h, dose 170-340 mg/kg; procedure, shortened: as §2
Mus musculus [9] = experiment: Hypoglycemic activity in high fat diet-induced C57BL/6J mouse assessed as improvement in glucose tolerance at 170 to 340 mg/kg, po administered daily for 6 weeks and measured up to 120 mins by OGTT method; type: functional, organism-based; settings: dose 170-340 mg/kg; procedure, shortened: as §2
Mus musculus [10] = experiment: Hypolipidemic activity in high fat diet-induced C57BL/6J mouse assessed as reduction in serum TG level at 170 to 340 mg/kg, po administered daily for 6 weeks; type: functional, organism-based; settings: dose 170-340 mg/kg; procedure, shortened: as §2
Mus musculus [11] = experiment: […] activity in high fat diet-induced C57BL/6J mouse assessed as reduction in ACC mRNA level in liver at 170 to 340 mg/kg, po administered daily for 6 weeks by qRT-PCR analysis; type: functional, organism-based; settings: dose 170-340 mg/kg; procedure, shortened: as §2
Mus musculus [12] = experiment: […] activity in high fat diet-induced C57BL/6J mouse assessed as reduction in LDLR mRNA level in liver at 170 to 340 mg/kg, po administered daily for 6 weeks by qRT-PCR analysis; type: functional, organism-based; settings: dose 170-340 mg/kg; procedure, shortened: as §2
Mus musculus [13] = experiment: […] activity in high fat diet-induced C57BL/6J mouse assessed as reduction in Scd mRNA level in liver at 170 to 340 mg/kg, po administered daily for 6 weeks by qRT-PCR analysis; type: functional, organism-based; settings: dose 170-340 mg/kg; procedure, shortened: as §2
Mus musculus [14] = experiment: Hypolipidemic activity in high fat diet-induced C57BL/6J mouse assessed as reduction in lipid accumulation in liver at 170 to 340 mg/kg, po administered daily for 6 weeks by Oil Red O staining based assay; type: functional, organism-based; settings: dose 170-340 mg/kg; procedure, shortened: as §2
Mus musculus [15] = experiment: Hypolipidemic activity in high fat diet-induced C57BL/6J mouse assessed as reduction in cell size of WAT at 170 to 340 mg/kg, po administered daily for 6 weeks by H and E staining based assay; type: functional, organism-based; settings: dose 170-340 mg/kg; procedure, shortened: as §2

- Activity [3]: inactive
- Cmax [4]: 901 ng/mL
- AUC [5]: 4290 ng·h/mL
- half-life [6]: 4.95 h
SMILES: COc1ccc2c(c1OCC1CCCCC1)CN1CCc3cc4c(cc3C1C2)OCO4 (stereo not given)
- Activity (HepG2 [1]): Dose-Dependent Effect
- Activity (HepG2 [2]): Active
- Activity [7]: Non-Toxic
- Activity [8]: Non-Toxic
- Activity (Mus musculus [9]): Active
- Activity (Mus musculus [10]): Active
- Activity (Mus musculus [11]): Active
- Activity (Mus musculus [12]): Active
- Activity (Mus musculus [13]): Active
- Activity (Mus musculus [14]): Active
- Activity (Mus musculus [15]): Active
